Measured values reported in ChEMBL document CHEMBL3352026, “Structure-activity relationship of highly potent galactonoamidine inhibitors toward β-galactosidase (Aspergillus oryzae)” (J Med Chem, 2014).

Biological target: not listed separately
Assay: Inhibition of almond beta-glucosidase
Set-up: species or system Prunus dulcis
`OC[C@H]1N/C(=N/CCc2ccccc2)[C@H](O)[C@@H](O)[C@H]1O` gave a Ki of at most 1.2 nM.

Biological target: not listed separately
Assay: Inhibition of Caldicellulosiruptor saccharolyticus beta-glucosidase
`OC[C@H]1N/C(=N/CCc2ccccc2)[C@H](O)[C@@H](O)[C@H]1O` gave a Ki of at most 1.2 nM.

Biological target: T1, Beta-galactosidase (Aspergillus oryzae, UniProt Q2U7N3)
T1 sequence (Q2U7N3 whole entry): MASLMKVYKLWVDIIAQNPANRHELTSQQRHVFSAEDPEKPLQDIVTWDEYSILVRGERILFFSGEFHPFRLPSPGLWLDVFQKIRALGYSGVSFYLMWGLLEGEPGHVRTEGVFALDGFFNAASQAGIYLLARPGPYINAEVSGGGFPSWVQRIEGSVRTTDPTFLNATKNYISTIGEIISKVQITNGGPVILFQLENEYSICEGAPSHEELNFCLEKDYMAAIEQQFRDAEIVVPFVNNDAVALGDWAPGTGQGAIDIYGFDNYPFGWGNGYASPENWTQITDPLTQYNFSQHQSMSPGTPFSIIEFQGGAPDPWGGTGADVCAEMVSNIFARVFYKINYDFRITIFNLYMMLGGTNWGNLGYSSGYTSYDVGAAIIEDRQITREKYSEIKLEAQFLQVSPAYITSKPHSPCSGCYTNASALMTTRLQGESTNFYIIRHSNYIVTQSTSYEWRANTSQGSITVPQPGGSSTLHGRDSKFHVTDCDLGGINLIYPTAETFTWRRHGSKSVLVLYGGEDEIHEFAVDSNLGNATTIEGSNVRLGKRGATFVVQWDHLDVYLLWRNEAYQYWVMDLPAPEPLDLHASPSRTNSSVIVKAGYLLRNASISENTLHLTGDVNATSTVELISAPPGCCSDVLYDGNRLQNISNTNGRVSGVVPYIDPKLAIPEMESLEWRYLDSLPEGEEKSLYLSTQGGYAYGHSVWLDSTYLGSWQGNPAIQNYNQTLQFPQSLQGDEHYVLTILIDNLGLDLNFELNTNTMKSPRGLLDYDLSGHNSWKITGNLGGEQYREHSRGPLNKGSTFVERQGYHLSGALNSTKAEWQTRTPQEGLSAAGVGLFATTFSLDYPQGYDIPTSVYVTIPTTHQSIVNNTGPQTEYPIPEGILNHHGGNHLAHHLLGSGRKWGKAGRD
Assay: Inhibition of Aspergillus oryzae beta-galactosidase using 2-chloro-4-nitrophenyl beta-Dgalactopyranoside as substrate by spectrophotometry
Method in brief: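 Dextrin-stabilised lyophilised A. oryzae enzyme in 50 mM acetate, pH 5.00, 30 °C, 100 μL. Substrate plus inhibitor preincubated 30 min before enzyme addition. 2-chloro-4-nitrophenolate read at 405 nm. […] For IC50, substrate was fixed, inhibitor 5 × 10⁻⁴–50 μM, read at 60 min against blanks, in duplicate.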
With `COc1ccc(C/N=C2\N[C@H](CO)[C@H](O)[C@H](O)[C@H]2O)cc1` the Ki was 17.1 nM. `OC[C@H]1N/C(=N\Cc2ccc(C(F)(F)F)cc2)[C@H](O)[C@@H](O)[C@H]1O` showed a Ki of 15.7 nM. In the case of `OC[C@H]1N/C(=N\Cc2ccc(F)cc2)[C@H](O)[C@@H](O)[C@H]1O`, the Ki is reported as 10.1 nM. `CC(C)(C)c1ccc(C/N=C2\N[C@H](CO)[C@H](O)[C@H](O)[C@H]2O)cc1` showed a Ki of 20.6 nM. `OC[C@H]1N/C(=N\Cc2ccccc2F)[C@H](O)[C@@H](O)[C@H]1O` gave a Ki of 16.1 nM. `OC[C@H]1N/C(=N\Cc2cccc(F)c2)[C@H](O)[C@@H](O)[C@H]1O` showed a Ki of 20.3 nM. With `OC[C@H]1N/C(=N\Cc2ccccc2)[C@H](O)[C@@H](O)[C@H]1O` the Ki was 21.1 nM. `Cc1ccccc1C/N=C1\N[C@H](CO)[C@H](O)[C@H](O)[C@H]1O` showed a Ki of 23.6 nM. With `Cc1cccc(C/N=C2\N[C@H](CO)[C@H](O)[C@H](O)[C@H]2O)c1` the Ki was 29.4 nM. For `Cc1ccc(C/N=C2\N[C@H](CO)[C@H](O)[C@H](O)[C@H]2O)cc1`, the IC50 was 36 nM and the Ki was 8 nM. `CCC/N=C1\N[C@H](CO)[C@H](O)[C@H](O)[C@H]1O` showed a Ki of 149 nM. For `CCCCCCC/N=C1\N[C@H](CO)[C@H](O)[C@H](O)[C@H]1O`, the IC50 was 107 nM and the Ki was 10.8 nM. `CCCCCCCCCCCC/N=C1\N[C@H](CO)[C@H](O)[C@H](O)[C@H]1O` gave a Ki of 48.4 nM. `CCCCC(CC)/N=C1\N[C@H](CO)[C@H](O)[C@H](O)[C@H]1O` (stereo partly drawn) gave an IC50 of 22 nM and a Ki of 7.8 nM. `OC[C@H]1N/C(=N\CCCc2ccccc2)[C@H](O)[C@@H](O)[C@H]1O` showed an IC50 of 36 nM and a Ki of 8.6 nM. Compound `OC[C@H]1N/C(=N\C2CC2)[C@H](O)[C@@H](O)[C@H]1O` has a Ki of 31.9 nM. `OC[C@H]1N/C(=N\C2CCCCC2)[C@H](O)[C@@H](O)[C@H]1O` showed an IC50 of 4800 nM and a Ki of 602 nM. In the case of `OC[C@H]1N/C(=N\CC2CC2)[C@H](O)[C@@H](O)[C@H]1O`, the IC50 is reported as 0.86 nM and the Ki is reported as 9.5 nM. In the case of `OC[C@H]1N/C(=N\CC2CCCCC2)[C@H](O)[C@@H](O)[C@H]1O`, the IC50 is reported as 22 nM and the Ki is reported as 11.3 nM. For `OC[C@H]1N/C(=N\CC2CCCCCC2)[C@H](O)[C@@H](O)[C@H]1O`, the IC50 was 36 nM and the Ki was 6.3 nM. With `N=C1N[C@H](CO)[C@H](O)[C@H](O)[C@H]1O` the Ki was 150 nM. `O=C1N[C@H](CO)[C@H](O)[C@H](O)[C@H]1O` showed a Ki of 615 nM.

Biological target: not listed separately
Assay: Inhibition of Aspergillus niger beta-glucosidase
With `OC[C@H]1N/C(=N/CCc2ccccc2)[C@H](O)[C@@H](O)[C@H]1O` the Ki was at most 1.2 nM.
